In paper PMC11649739 (Clinical Pharmacokinetics, 2024):
Where “and” joins values, the source holds several entries; their conditions need not be identical. Identical values can stand only once. Like-named read-outs stand apart in the source and are kept apart here.

Assays:
[1] = format: in vivo, human; details: human, plasma, oral; for AUC: Entire AUC; for Cmax: Entire Cmax
Summary of the method: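 Ensitrelvir was dosed once daily, 375 mg on day 1 then 125 mg on days 2–5, or 750/250 mg. A population PK model was fitted to 8034 plasma concentrations from 2060 healthy and SARS-CoV-2-infected participants: two-compartment, first-order absorption, with covariates tested on CL/F. Empirical Bayesian estimates from the final model were used to calculate individual exposures for SCORPIO-SR phase III participants.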

SARS-CoV-2 [2] = format: in vivo, human
Summary of the method: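 Phase III SCORPIO-SR participants received ensitrelvir or placebo. Dosing was once daily for 5 days, either 375 mg on day 1 then 125 mg on days 2–5, or 750 mg then 250 mg. Day-1 C24 (also Cmax and AUC) came from empirical Bayesian post hoc estimates. For placebo these were set to 0. Exposures were split into quartiles and boxplotted against change from baseline in viral RNA on day 4. Sub-LLOQ RNA values were set to LLOQ.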

[3] = cited from earlier work
cytochrome P450 3A = details: drug interactions; cited from earlier work
P-glycoprotein = details: drug interactions; cited from earlier work
[4] = test system: breast cancer resistance protein; details: drug interactions; cited from earlier work
SARS-CoV-2 [5] = details: cited from earlier work
[6] = Mean, 250 mg group: 750 mg on day 1 and 250 mg on days 2–5
[7] = Median, 250 mg group: 750 mg on day 1 and 250 mg on days 2–5
[8] = body weight 35.0 and 156.0 kg vs median
[9] = final model no. 511, body weight 62.6 kg

With `Cn1cnc(Cn2c(=O)[nH]/c(=N\c3cc4cn(C)nc4cc3Cl)n(Cc3cc(F)c(F)cc3F)c2=O)n1` [ensitrelvir] the concentration at 24 h ([1]; C24_d1, Median, 250 mg group: 750 mg on day 1 and 250 mg on days 2–5, 24 h postdose on day 1) was 34200 ng/mL, the concentration at 24 h ([1]; C24_d1, Minimum, 125 mg group: 375 mg on day 1 and 125 mg on days 2–5, 24 h postdose on day 1) was 8430 ng/mL and the concentration at 24 h ([1]; C24_d1, Minimum, 250 mg group: 750 mg on day 1 and 250 mg on days 2–5, 24 h postdose on day 1) was 19400 ng/mL. The concentration at 24 h ([1]; C24_d5, Maximum, 125 mg group: 375 mg on day 1 and 125 mg on days 2–5, 24 h postdose on day 5) was 35200 ng/mL, the concentration at 24 h ([1]; C24_d5, Maximum, 250 mg group: 750 mg on day 1 and 250 mg on days 2–5, 24 h postdose on day 5) was 80900 ng/mL and the concentration at 24 h ([1]; C24_d5, Mean, 125 mg group: 375 mg on day 1 and 125 mg on days 2–5, 24 h postdose on day 5) was 19500 ng/mL. For the same molecule, the concentration at 24 h ([1]; C24_d5, Mean, 250 mg group: 750 mg on day 1 and 250 mg on days 2–5, 24 h postdose on day 5) was 41800 ng/mL, the concentration at 24 h ([1]; C24_d5, Median, 125 mg group: 375 mg on day 1 and 125 mg on days 2–5, 24 h postdose on day 5) was 19200 ng/mL and the concentration at 24 h ([1]; C24_d5, Median, 250 mg group: 750 mg on day 1 and 250 mg on days 2–5, 24 h postdose on day 5) was 40800 ng/mL. For the same molecule, the concentration at 24 h ([1]; C24_d5, Minimum, 125 mg group: 375 mg on day 1 and 125 mg on days 2–5, 24 h postdose on day 5) was 10500 ng/mL, the concentration at 24 h ([1]; C24_d5, Minimum, 250 mg group: 750 mg on day 1 and 250 mg on days 2–5, 24 h postdose on day 5) was 24300 ng/mL and the AUC ([1]; Mean, 125 mg group: 375 mg on day 1 and 125 mg on days 2–5) was 2570 µg·h/mL. For the same molecule, the AUC [1, 6] was 5430 µg·h/mL, the AUC ([1]; Median, 125 mg group: 375 mg on day 1 and 125 mg on days 2–5) was 2530 µg·h/mL and the AUC [1, 7] was 5320 µg·h/mL. For the same molecule, the Cmax [1, 6] was 56.4 µg/mL, the Cmax [1, 7] was 55.1 µg/mL and the “antiviral effects between the 375/125 mg and 750/250 mg doses” value (SARS-CoV-2 [2]; C24 on day 1 between 8.43 and 61.0 μg/mL) was “did not differ”. For the same molecule, the “virus RNA decrease across exposure categories (C24 on day 1 quartiles)” value (SARS-CoV-2 [2]; day 4, within the exposure range evaluated, phase III of SCORPIO-SR) was “decreased to a similar extent in all categories”, the “change from baseline in the amount of SARS-CoV-2 viral RNA on day 4, versus placebo” value (SARS-CoV-2 [2]; ensitrelvir dosing groups, phase III of SCORPIO-SR) was “lower in the ensitrelvir dosing group than in the placebo group” and the “Interindividual variability of CL/F” value (base model) was 28.9%. The “Interindividual variability of Ka” value (base model) was 88.1%, the “Interindividual variability of Vc/F” value (base model) was 23.2% and the “range of the ratios of the minimum and maximum values to the median of BW for AUC” value [8] was 0.623–1.353. For the same molecule, the “range of the ratios of the minimum and maximum values to the median of BW for Cmax” value [8] was 0.410–1.741, the “Interindividual variability of CL/F, Estimate (95% CI)” value (final model no. 511) was 21.3% and 21.3 (19.7–22.8) % and the “Interindividual variability of Ka, Estimate (95% CI)” value (final model no. 511) was 72.9% and 72.9 (64.3–80.6) %. The “Interindividual variability of Vc/F, Estimate (95% CI)” value (final model no. 511) was 14.7% and 14.7 (12.8–16.3) %, the “Intraindividual variability: additive residual error, Estimate (95% CI)” value (final model no. 511) was 0.0317 (0.0224–0.0410) µg/mL and the “Intraindividual variability: proportional residual error, Estimate (95% CI)” value (final model no. 511) was 19.9 (18.5–21.3) %. The “Q/F, Estimate (95% CI)” value (final model no. 511) was 0.539 (0.321–0.757) L/h, the “Vp/F, Estimate (95% CI)” value (final model no. 511) was 2.50 (1.80–3.20) L and the “CL/F, Estimate (95% CI)” value [9] was 0.211 (0.208–0.214) L/h. For the same molecule, the “Vc/F, Estimate (95% CI)” value [9] was 14.7 (13.9–15.5) L, the “Additive residual error, Bootstrap estimate Median (95% CI)” value (final model no. 511, bootstrap) was 0.0331 (0.00945–0.0570) µg/mL and the “CL/F, Bootstrap estimate Median (95% CI)” value (final model no. 511, bootstrap) was 0.211 (0.207–0.214) L/h. The “Effect of body weight on Vc/F, Bootstrap estimate Median (95% CI)” value (final model no. 511, bootstrap) was 1.04 (0.959–1.11), the “Effect of food on Ka, Bootstrap estimate Median (95% CI)” value (final model no. 511, bootstrap) was 0.599 (0.447–1.00) and the “Effect of formulation on Ka, Bootstrap estimate Median (95% CI)” value (final model no. 511, bootstrap) was 0.367 (0.280–0.469). The “Interindividual variability of CL/F, Bootstrap estimate Median (95% CI)” value (final model no. 511, bootstrap) was 21.3 (20.0–23.0) %, the “Interindividual variability of Ka, Bootstrap estimate Median (95% CI)” value (final model no. 511, bootstrap) was 72.1 (64.4–80.4) % and the “Interindividual variability of Vc/F, Bootstrap estimate Median (95% CI)” value (final model no. 511, bootstrap) was 14.6 (12.7–16.5) %. The “Ka, Bootstrap estimate Median (95% CI)” value (final model no. 511, bootstrap) was 1.50 (1.23–1.80) 1/h, the “Proportional residual error, Bootstrap estimate Median (95% CI)” value (final model no. 511, bootstrap) was 19.8 (18.6–21.2) % and the “Q/F, Bootstrap estimate Median (95% CI)” value (final model no. 511, bootstrap) was 0.534 (0.331–0.823) L/h. For the same molecule, the “Vc/F, Bootstrap estimate Median (95% CI)” value (final model no. 511, bootstrap) was 14.8 (13.9–15.5) L, the “Vp/F, Bootstrap estimate Median (95% CI)” value (final model no. 511, bootstrap) was 2.49 (1.74–3.26) L and the “Effect of formulation on Ka, Estimate (95% CI)” value (final model no. 511, multiplier, tablet vs suspension) was 0.362 (0.262–0.462). The “Effect of body weight on Vc/F, Estimate (95% CI)” value (final model no. 511, power exponent on body weight/62.6) was 1.04 (0.960–1.12), the “Ka, Estimate (95% CI)” value (final model no. 511, typical value (suspension, not within 2 h after a meal)) was 1.50 (1.25–1.75) 1/h and the “effect of food intake on pharmacokinetic profiles” value [3] was “not substantially affected”. The “recovered in the urine as unchanged ensitrelvir” value ([3]; dose groups ranging from 20 to 1000 mg) was 12.9–21.8%, the “effect of fed state on Cmax” value ([3]; fed state with a high-fat/high-calorie meal vs fasted, phase I study) was “not affected” and the “pharmacokinetic profiles among various populations” value ([3]; including healthy white participants) was “not meaningfully different”. For the same molecule, the “terminal elimination half-life (t½,z)” value ([3]; single administration) was 42.2 to 48.1 h, the “increase of Cmax and AUC0–inf with dose” value ([3]; single oral administration, 20 to 2000 mg, fasted state) was “almost dose-proportional” and the “time at which maximum plasma concentration is reached” value ([3]; single oral administration) was “around 2.50 h”. The “inhibition of cytochrome P450 3A” value (cytochrome P450 3A) was “inhibits”, the “inhibition of P-glycoprotein” value (P-glycoprotein) was “inhibits” and the “inhibition of breast cancer resistance protein” value [4] was “inhibits”. The “time to five COVID-19 symptoms” value (SARS-CoV-2 [5]; 125-mg group, phase III of SCORPIO-SR) was 167.9 h and the “clearance of SARS-CoV-2” value (SARS-CoV-2 [5]; both dose groups 375/125 mg and 750/250 mg) was “rapid clearance of SARS-CoV-2”.
